Experimental data as given in ChEMBL document CHEMBL1123757, “Selective thromboxane synthetase inhibitors and antihypertensive agents. New derivatives of 4-hydrazino-5H-pyridazino[4,5-b]indole, 4-hydrazinopyridazino[4,5-a]indole, and related compounds” (J Med Chem, 1987).
The source made the active and inactive calls. The rule behind the calls is not given here.

Columns and labels:
[1] = tested on: Rattus norvegicus; assay: Antihypertensive activity in spontaneously hypertensive rats (SHR) measured by percentage fall in arterial pressure (AP) at 1 mg/kg administered intraperitoneally at 3 h; assay type: functional, Artery; settings: route intraperitoneal
Outline: (§1)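 Unanesthetized Okamoto-strain SHR, male and female, 8 weeks old, 300–350 g, systolic pressure ≥190 mmHg, heart rate 400–650 beats/min; five animals per dose. Given ip at 2.5 mL/kg, dissolved or suspended in normal saline or saline with 0.2% (carboxymethyl)cellulose and 1.0% Tween 80. Tail AP and CR recorded by mechanical transduction at set times; reported as percentage fall from control.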

[2] = tested on: Rattus norvegicus; assay: Antihypertensive activity in spontaneously hypertensive rats (SHR) measured by percentage fall in cardiac rhythm (CR) at 1 mg/kg administered intraperitoneally at 1 h; assay type: functional, Heart; settings: route intraperitoneal; outline: as §1
[3] = species on record: Cavia porcellus; settings: 50 mg/kg
[4] = tested on: Rattus norvegicus; assay: Percent increase in cardiac rhythm, directly measured on carotid (iv on the jugular vein) of spontaneously hypertensive rats at 1 mg/kg after 30 minutes; settings: Heart, 0.5 h, read-out: Inhibition
[5] = species on record: Homo sapiens; settings: 10e-5 M
[6] = species on record: Rattus norvegicus; settings: Artery, 1 mg/kg
[7] = species on record: Homo sapiens; settings: 10e-5 M; remark: listed apart in the source
[8] = species on record: Rattus norvegicus; settings: Artery, 1 mg/kg; remark: listed apart in the source
[9] = species on record: Homo sapiens; assay: In vitro inhibition of platelet aggregation induced by AA (PRP incubated for 60 minutes at 37 degree C) at 10e-5 M;No significance; assay type: functional
Outline: (§2)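 Human venous blood anticoagulated with 3.8% sodium citrate (1:9). PRP from centrifugation at 800 rpm for 10 min at room temperature. Count adjusted with PPP to […]. Compound in saline with 10% ethylene glycol is added to PRP and incubated at 37 °C before the agonist. Agonists: ADP 2×10^-5 M, AA 0.6 mM, PGH2 2.8 μM, adrenaline 0.6 μM. Born absorbance aggregometry; n = 5.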

[10] = species on record: Cavia porcellus; settings: 100 mg/kg
[11] = tested on: Rattus norvegicus; assay: Antihypertensive activity in spontaneously hypertensive rats (SHR) measured by percentage fall in arterial pressure (AP) at 1 mg/kg administered intraperitoneally at 1 h; assay type: functional, Artery; settings: route intraperitoneal; outline: as §1
[12] = tested on: Rattus norvegicus; assay: Antihypertensive activity in spontaneously hypertensive rats (SHR) measured by percentage fall in cardiac rhythm (CR) at 1 mg/kg administered intraperitoneally at 3 h; assay type: functional, Heart; settings: route intraperitoneal; outline: as §1
[13] = tested on: Rattus norvegicus; assay: Percent fall in systolic blood pressure, directly measured on carotid (iv on the jugular vein) of spontaneously hypertensive rats at 1 mg/kg after 60 minutes; assay type: functional, Artery
Outline: (§3)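 Anesthetized (sodium pentobarbital, 70 mg/kg) male and female Okamoto SHR, 8 weeks old, 300–350 g. Given iv into the jugular vein in normal saline. Arterial pressure and cardiac rhythm are recorded directly from the carotid by polygraph at set times after dosing. Each is expressed as percent change from the pre-dose control value.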

[14] = tested on: Cavia porcellus; assay: Ex vivo inhibition of platelet aggregation induced by AA at 100 mg/kg; assay type: functional
Outline: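 Fasted male or female guinea pigs (250–300 g, five per group) dosed orally in normal saline or saline with 0.2% (carboxymethyl)cellulose/1.0% Tween 80; controls given vehicle. Under ether, cardiac blood collected into 3.8% citrate. PRP adjusted to […] and aggregation induced by ADP (second wave) or AA, read by absorbance aggregometry. PGE2 and TXB2 measured by RIA.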

[15] = tested on: Rattus norvegicus; assay: Antihypertensive activity in spontaneously hypertensive rats (SHR) measured by percentage fall in arterial pressure (AP) at 1 mg/kg administered intraperitoneally at 24 h;No significance; assay type: functional, organism-based; design: dose 1 mg/kg; settings: Artery; outline: as §1
[16] = tested on: Rattus norvegicus; assay: Percent fall in systolic blood pressure, directly measured on carotid (iv on the jugular vein) of spontaneously hypertensive rats at 1 mg/kg after 15 minutes; assay type: functional, Artery; outline: as §3
[17] = tested on: Rattus norvegicus; assay: Antihypertensive activity in spontaneously hypertensive rats (SHR) measured by percentage fall in cardiac rhythm (CR) at 1 mg/kg administered intraperitoneally at 5 h; assay type: functional, Heart; settings: route intraperitoneal; outline: as §1
[18] = species on record: Cavia porcellus; settings: 50 mg/kg; remark: listed apart in the source
[19] = tested on: Rattus norvegicus; assay: Percent fall in systolic blood pressure, directly measured on carotid (iv on the jugular vein) of spontaneously hypertensive rats at 1 mg/kg after 120 minutes; assay type: functional, Artery; outline: as §3
[20] = species on record: Cavia porcellus; settings: 30 mg/kg
[21] = species on record: Rattus norvegicus; settings: Heart, 1 mg/kg
[22] = tested on: Rattus norvegicus; assay: Percent fall in systolic blood pressure, directly measured on carotid (iv on the jugular vein) of spontaneously hypertensive rats at 1 mg/kg after 5 minutes; assay type: functional, Artery; outline: as §3
[23] = species on record: Rattus norvegicus; settings: Heart, 1 mg/kg; remark: listed apart in the source
[24] = species on record: Rattus norvegicus; settings: Heart, 1 mg/kg; remark: listed apart in the source
[25] = tested on: Rattus norvegicus; assay: Percent fall in systolic blood pressure, directly measured on carotid (iv on the jugular vein) of spontaneously hypertensive rats at 1 mg/kg after 75 minutes; assay type: functional, Artery; outline: as §3
[26] = species on record: Homo sapiens; assay: In vitro inhibition of platelet aggregation induced by ADP-II (PRP incubated for 5 minutes at 37 degree C) at 10e-5 M;No significance; assay type: functional; outline: as §2
[27] = tested on: Rattus norvegicus; assay: Percent fall in systolic blood pressure, directly measured on carotid (iv on the jugular vein) of spontaneously hypertensive rats at 1 mg/kg after 30 minutes; assay type: functional, Artery; outline: as §3
[28] = species on record: Cavia porcellus; settings: 30 mg/kg; remark: listed apart in the source
[29] = species on record: Rattus norvegicus; settings: Heart, 1 mg/kg; remark: listed apart in the source

For `Cl.NNc1nncc2ccccc12` [HYDRALAZINE HYDROCHLORIDE], the “Decrease in AP” value [1] was 20%, the “Decrease in CR” value [2] was -7% and the inhibition [3] was “inactive”. The inhibition in vivo at 1 mg/kg [4] was 20%, the inhibition [5] was “inactive” and the “Decrease in blood pressure” value [6] was “inactive”. The Increase [7] was “inactive”, the inhibition [8] was “inactive” and the inhibition [9] was “inactive”. For the same compound, the Inhibition % [10] was “inactive”, the “Decrease in AP” value [11] was 20% and the “Decrease in CR” value [12] was -5%. The “Decrease in blood pressure” value [13] was 52%, the inhibition in vivo at 100 mg/kg [14] was 75% and the “Decrease in AP” value [15] was “inactive”. For the same compound, the “Decrease in blood pressure” value [16] was 48%, the “Decrease in CR” value [17] was -2% and the inhibition [18] was “inactive”. For the same compound, the “Decrease in blood pressure” value [19] was 20%, the inhibition [20] was “inactive” and the “Decrease in blood pressure” value [21] was “inactive”. For the same compound, the “Decrease in blood pressure” value [22] was 40%, the inhibition [23] was “inactive” and the “Decrease in CR” value [24] was “inactive”. The “Decrease in blood pressure” value [25] was 60%, the inhibition [26] was “inactive” and the “Decrease in blood pressure” value [27] was 48%. The inhibition [28] was “inactive” and the inhibition [29] was “inactive”.
